Source: ChEMBL document CHEMBL1255544, “Synthesis and evaluation of novel chloropyrrole molecules designed by molecular hybridization of common pharmacophores as potential antimicrobial agents” (2010)
≈ marks a conversion by molar mass, not a printed value. Calls of active or inactive are those of the source. The rule behind the calls is not given here.

What was measured:
Escherichia coli [1] = test: Antimicrobial activity against Escherichia coli ATCC […] after 24 hrs by disk diffusion method; format: functional
How it was run: (§1)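 Zone of inhibition by disc diffusion against E. coli ATCC-25922, S. aureus ATCC-25923, P. aeruginosa ATCC-27853 and recultured Klebsiella pneumoniae.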

Staphylococcus aureus [2] = test: Antimicrobial activity against Staphylococcus aureus ATCC 25923 after 24 hrs by disk diffusion method; format: functional; how it was run: as §1
Klebsiella pneumoniae [3] = test: Antimicrobial activity against Klebsiella pneumoniae after 24 hrs by disk diffusion method; format: functional; how it was run: as §1
Escherichia coli [4] = test: Antimicrobial activity against Escherichia coli ATCC […] after 24 hrs by broth dilution method; format: functional
How it was run: (§2)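 MIC by broth dilution: the lowest concentration (highest dilution) that arrested bacterial or fungal growth. Strains were E. coli ATCC-25922, S. aureus ATCC-25923, P. aeruginosa ATCC-27853 and C. albicans.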

Staphylococcus aureus [5] = test: Antimicrobial activity against Staphylococcus aureus ATCC 25923 after 24 hrs by broth dilution method; format: functional; conditions: ATCC 25923, 24 h; how it was run: as §2
Pseudomonas aeruginosa [6] = test: Antimicrobial activity against Pseudomonas aeruginosa ATCC 27853 after 24 hrs by broth dilution method; format: functional; conditions: ATCC 27853, 24 h; how it was run: as §2
Klebsiella pneumoniae [7] = test: Antimicrobial activity against Klebsiella pneumoniae after 24 hrs by broth dilution method
Candida albicans [8] = test: Antimicrobial activity against Candida albicans after 48 hrs by agar dilution method; format: functional
How it was run: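 Candida albicans tested by agar dilution, with compounds in DMSO.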

Candida albicans [9] = test: Antimicrobial activity against Candida albicans after 48 hrs by broth dilution method; format: functional; how it was run: as §2
Pseudomonas aeruginosa [10] = test: Antimicrobial activity against Pseudomonas aeruginosa ATCC 27853 at 100 ug/ml after 24 hrs by broth dilution method; format: functional, organism-based
Klebsiella pneumoniae [11] = test: Antimicrobial activity against Klebsiella pneumoniae at 100 ug/ml after 24 hrs by broth dilution method; format: functional, organism-based
Pseudomonas aeruginosa [12] = test: Antimicrobial activity against Pseudomonas aeruginosa ATCC 27853 after 24 hrs by disk diffusion method; format: functional; how it was run: as §1

O=C(O)c1cn(C2CC2)c2cc(N3CCNCC3)c(F)cc2c1=O [CIPROFLOXACIN]
Zone of inhibition (Escherichia coli [1]; Escherichia coli, ATCC 2522, 24 h): 25 mm
diameter of the inhibition zone (DIZ) (Staphylococcus aureus [2]; Staphylococcus aureus, ATCC 25923, 24 h): 20 mm
Zone of inhibition (Klebsiella pneumoniae [3]; Klebsiella pneumoniae, 24 h): 26 mm
MIC (Escherichia coli [4]): 1.06 µg/mL (≈ 3.2 µM)
MIC (Staphylococcus aureus [5]): 1.56 µg/mL (≈ 4.71 µM)
MIC (Pseudomonas aeruginosa [6]): 3.12 µg/mL (≈ 9.43 µM)
MIC (Klebsiella pneumoniae [7]): 1.56 µg/mL (≈ 4.71 µM)

COc1ccc(/C=C/C(=O)c2ccc(Cl)[nH]2)cc1
diameter of the inhibition zone (DIZ) (Escherichia coli [1]): 10 mm
diameter of the inhibition zone (DIZ) (Staphylococcus aureus [2]): 17 mm
diameter of the inhibition zone (DIZ) (Candida albicans [8]): 14 mm
MIC (Escherichia coli [4]): 50 µg/mL (≈ 191 µM)
MIC (Staphylococcus aureus [5]): 25 µg/mL (≈ 95.5 µM)
MIC (Candida albicans [9]): 100 µg/mL (≈ 382 µM)
Activity (Pseudomonas aeruginosa [10]): inactive
Activity (Klebsiella pneumoniae [11]): inactive

O=C(/C=C/c1ccco1)c1ccc(Cl)[nH]1
diameter of the inhibition zone (DIZ) (Escherichia coli [1]): 16 mm
diameter of the inhibition zone (DIZ) (Staphylococcus aureus [2]): 15 mm
diameter of the inhibition zone (DIZ) (Candida albicans [8]): 10 mm
MIC (Escherichia coli [4]): 12.5 µg/mL (≈ 56.4 µM)
MIC (Staphylococcus aureus [5]): 25 µg/mL (≈ 113 µM)
MIC (Candida albicans [9]): 100 µg/mL (≈ 451 µM)
Activity (Pseudomonas aeruginosa [10]): inactive
Activity (Klebsiella pneumoniae [11]): inactive

O=C(N/N=C/c1ccc(Cl)cc1)c1cc(Cl)c(Cl)[nH]1
diameter of the inhibition zone (DIZ) (Escherichia coli [1]): 22 mm
diameter of the inhibition zone (DIZ) (Staphylococcus aureus [2]): 24 mm
diameter of the inhibition zone (DIZ) (Pseudomonas aeruginosa [12]): 16 mm
diameter of the inhibition zone (DIZ) (Klebsiella pneumoniae [3]): 20 mm
diameter of the inhibition zone (DIZ) (Candida albicans [8]): 20 mm
MIC (Escherichia coli [4]): 3.12 µg/mL (≈ 9.87 µM)
MIC (Staphylococcus aureus [5]): 1.56 µg/mL (≈ 4.93 µM)
MIC (Pseudomonas aeruginosa [6]): 25 µg/mL (≈ 79 µM)
MIC (Candida albicans [9]): 12.5 µg/mL (≈ 39.5 µM)

COc1ccc(/C=C/C(=O)c2cc(Cl)c(Cl)[nH]2)cc1
diameter of the inhibition zone (DIZ) (Escherichia coli [1]): 13 mm
diameter of the inhibition zone (DIZ) (Staphylococcus aureus [2]): 20 mm
diameter of the inhibition zone (DIZ) (Pseudomonas aeruginosa [12]): 17 mm
diameter of the inhibition zone (DIZ) (Klebsiella pneumoniae [3]): 18 mm
diameter of the inhibition zone (DIZ) (Candida albicans [8]): 12 mm
MIC (Escherichia coli [4]): 12.5 µg/mL (≈ 42.2 µM)
MIC (Staphylococcus aureus [5]): 12.5 µg/mL (≈ 42.2 µM)
MIC (Pseudomonas aeruginosa [6]): 100 µg/mL (≈ 338 µM)
MIC (Candida albicans [9]): 50 µg/mL (≈ 169 µM)

O=C(N/N=C/c1ccco1)c1cc(Cl)c(Cl)[nH]1
diameter of the inhibition zone (DIZ) (Escherichia coli [1]): 24 mm
diameter of the inhibition zone (DIZ) (Staphylococcus aureus [2]): 26 mm
diameter of the inhibition zone (DIZ) (Pseudomonas aeruginosa [12]): 24 mm
diameter of the inhibition zone (DIZ) (Klebsiella pneumoniae [3]): 20 mm
diameter of the inhibition zone (DIZ) (Candida albicans [8]): 23 mm
MIC (Escherichia coli [4]): 3.12 µg/mL (≈ 11.5 µM)
MIC (Staphylococcus aureus [5]): 1.56 µg/mL (≈ 5.73 µM)
MIC (Pseudomonas aeruginosa [6]): 25 µg/mL (≈ 91.9 µM)
MIC (Candida albicans [9]): 12.5 µg/mL (≈ 45.9 µM)

COc1ccc(/C=C/C(=O)c2ccc(Cl)[nH]2)cc1OC
diameter of the inhibition zone (DIZ) (Escherichia coli [1]): 13 mm
diameter of the inhibition zone (DIZ) (Staphylococcus aureus [2]): 13 mm
diameter of the inhibition zone (DIZ) (Candida albicans [8]): 14 mm
MIC (Escherichia coli [4]): 25 µg/mL (≈ 85.7 µM)
MIC (Staphylococcus aureus [5]): 25 µg/mL (≈ 85.7 µM)
MIC (Candida albicans [9]): 100 µg/mL (≈ 343 µM)
Activity (Pseudomonas aeruginosa [10]): inactive
Activity (Klebsiella pneumoniae [11]): inactive
